# Measurements taken from article PMC8006165 (ACS Central Science, 2021).
# Values joined by “and” are separate entries in the source; they are usually repeats but may differ in a detail not shown here. Equal entries are not always repeated.
# T1: SeYihT (Salmonella enterica, UniProt Q9L7R9)
# T1 sequence (Q9L7R9 1-292): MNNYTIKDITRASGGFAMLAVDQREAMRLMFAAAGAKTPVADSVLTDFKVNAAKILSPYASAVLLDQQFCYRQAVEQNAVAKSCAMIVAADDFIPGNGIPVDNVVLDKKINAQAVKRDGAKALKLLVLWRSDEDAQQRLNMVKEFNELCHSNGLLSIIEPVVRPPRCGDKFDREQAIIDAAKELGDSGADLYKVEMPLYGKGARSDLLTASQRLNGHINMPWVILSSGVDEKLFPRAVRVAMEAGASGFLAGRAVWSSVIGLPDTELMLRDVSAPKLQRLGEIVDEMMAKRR
# T2: EcYihV (Escherichia coli, UniProt P32143)
# T2 sequence (P32143 1-298): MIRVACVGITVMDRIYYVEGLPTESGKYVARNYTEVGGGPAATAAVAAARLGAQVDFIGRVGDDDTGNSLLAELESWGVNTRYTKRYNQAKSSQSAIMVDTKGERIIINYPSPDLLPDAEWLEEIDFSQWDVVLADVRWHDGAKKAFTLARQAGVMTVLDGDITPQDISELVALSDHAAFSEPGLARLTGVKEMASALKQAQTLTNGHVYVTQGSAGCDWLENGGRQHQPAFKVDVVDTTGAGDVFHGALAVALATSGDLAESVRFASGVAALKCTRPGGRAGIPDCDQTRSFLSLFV
# B1: Salmonella enterica YihT (sulfofructose-1-phosphate aldolase) (enzyme, UniProt Q9L7R9 1-292, looked up)
# chain: T1 sequence (Q9L7R9 1-292)
# B2: E. coli YihV (sulfofructose kinase) (enzyme, UniProt P32143 1-298, looked up)
# chain: T2 sequence (P32143 1-298)
# B3: E. coli YihT (sulfofructose-1-phosphate aldolase) (enzyme, UniProt P32141 1-292, looked up)
# chain: MNKYTINDITRASGGFAMLAVDQREAMRMMFAAAGAPAPVADSVLTDFKVNAAKALSPYASAILVDQQFCYRQVVEQNAIAKSCAMIVAADEFIPGNGIPVDSVVIDRKINPLQIKQDGGKALKLLVLWRSDEDAQQRLDMVKEFNELCHSHGLVSIIEPVVRPPRRGDKFDREQAIIDAAKELGDSGADLYKVEMPLYGKGPQQELLCASQRLNDHINMPWVILSSGVDEKLFPRAVRVAMTAGASGFLAGRAVWASVVGLPDNELMLRDVCAPKLQQLGDIVDEMMAKRR
# Key:
# SeYihT = biological target: T1, SeYihT; experiment: X-ray structure, in-crystal cleavage of SFP; type: binding; conditions: covalent Schiff base with Lys193
# EcYihV [1] = biological target: T2, EcYihV; experiment: effect of additive on SF phosphorylation, HPLC-MS/MS; type: biochemical; conditions: 1.0 mM ATP, varied SF, pH 7.5, 30 °C, activator
# EcYihV [2] = biological target: T2, EcYihV; experiment: SFP production, HPLC-MS/MS; type: biochemical; conditions: substrate inhibition; 1.0 mM ATP; pH 7.5, 5 mM MgCl2, 30 °C; no additive
# Outline: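 Recombinant E. coli YihV (36.6 nM) phosphorylating chemically synthesized sulfofructose (SF) to SFP. […] SFP formation was quantified by HPLC-MS/MS on a ZIC-HILIC column. Rates across SF concentrations were fitted to a substrate inhibition kinetic model.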
# EcYihV [3] = biological target: T2, EcYihV; experiment: X-ray structure of cocrystal; type: binding; conditions: with Mg; open and closed subunits
# [4] = biological target: Salmonella enterica YihS (SQ-SF isomerase), as measured by SEC-MALS (Salmonella enterica) (UniProt Q8ZKT7); experiment: SEC-MALS
# purified protein [5] = substrate: O=C(COP(=O)(O)O)[C@@H](O)[C@H](O)[C@H](O)CS(=O)(=O)O; experiment: purified protein; conditions: SFP to SLA and DHAP
# SEC-MALS = biological target: the molecule itself; experiment: SEC-MALS
# purified protein [6] = substrate: Nc1ncnc2c1ncn2[C@@H]1O[C@H](COP(=O)(O)OP(=O)(O)OP(=O)(O)O)[C@@H](O)[C@H]1O; experiment: purified protein; conditions: 1.0 mM SF, 25 mM BTP pH 7.5, 25 mM KCl, 5 mM MgCl2, 30 °C
molecule,measurement,setting,value
O=C(CO)COP(=O)(O)O [DHAP],"X-ray structure, in-crystal cleavage of SFP",SeYihT,a new Schiff base formed with a DHAP molecule could be modeled
O=P(O)(O)OC[C@H]1OC(O)(COP(=O)(O)O)[C@@H](O)[C@@H]1O (some centres unmarked) [FBP],"effect of additive on SF phosphorylation, HPLC-MS/MS",EcYihV [1]; 10 mM FBP,"by F6P, FBP, PEP, and citrate (through effects on kcat/KM)"
C=C(OP(=O)(O)O)C(=O)O [PEP],"effect of additive on SF phosphorylation, HPLC-MS/MS",EcYihV [1]; 10 mM PEP,"by F6P, FBP, PEP, and citrate (through effects on kcat/KM)"
"O=S(=O)(O)C[C@H]1OC(O)(CO)[C@@H](O)[C@@H]1O (some centres unmarked) [SF, 6-deoxy-6-sulfofructose]",KI,EcYihV [2],8.5 ± 2.8 mM
Nc1ncnc2c1ncn2[C@@H]1O[C@H](COP(=O)(O)OP(=O)(O)NP(=O)(O)O)[C@@H](O)[C@H]1O [AMPPNP],X-ray structure of cocrystal,EcYihV [3],AMPPNP resulted in the EcYihV·AMPPNP·Mg complex showing a surface-accessible nucleotide binding site
"Salmonella enterica YihS (SQ-SF isomerase), as measured by SEC-MALS (from UniProt Q8ZKT7 2-413) (enzyme)",stoichiometry N,[4],6
B1,Km,purified protein [5],3570 ± 420 µM
same,kcat,purified protein [5],47.7 ± 2.4 s⁻¹
same,stoichiometry N,SEC-MALS,4
B2,Km,purified protein [6],1000 ± 200 µM
same,kcat,purified protein [6],3.1 s⁻¹
same,kcat/Km,purified protein [6],3200 M⁻¹ s⁻¹
same,stoichiometry N,SEC-MALS,2 and 4
B3,stoichiometry N,SEC-MALS,4
